IMP-1 inhibitor = IMP-1 metallo-beta-lactamase inhibitors, primary screen, biochemical, epi-absorbance readout, Pseudomonas aeruginosa enzyme | purified IMP-1, nitrocefin hydrolysis, epi-absorbance fluorescence | inhibition, % at 5.6 µM | 290,000 compounds, 0.45% hits | AID 1556, 2009;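 active = inhibition above the mean plus 3 SD of all compounds in the same screening run, cut at about 4.5% in these data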;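 note: 0% = IMP-1 with DMSO and 100% = DMSO wells lacking enzyme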
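Assay system: purified IMP-1; Quantity: IMP-1 0.2 nM before substrate addition; Medium: HEPES buffer pH 7.1 with ZnSO4 and Brij 35; Incubation: 15 min enzyme–compound preincubation, then 25 min nitrocefin reaction, 25 °C; Signal: fluorescence quenching readout, ex 480/em 530 nm; Controls: DMSO with and without IMP-1; Repeats: singlicate testing.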
MsrA inhibitor = bovine MsrA enzyme inhibitors, primary screen, biochemical, absorbance, HTS. inhibition, % at 15.5 µM. AID 651718, 2012. 360,000 compounds, 0.75% hits. purified bovine MsrA, absorbance read-out. Methionine sulfoxide reductase A (Bos taurus); in the data active = inhibition above about 4.5%;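 note: 0% = vehicle wells with enzyme and 100% = reference inhibitor wells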
PKA-R1A activ = activators of PKA-R1A holoenzyme, primary screen, biochemical, fluorescence polarization, Cy5-IP20, bovine R1A, mouse PKAc. cAMP-dependent protein kinase type I-alpha regulatory subunit (Bos taurus) + …. PKA-R1A dissociation; scaled: DMSO 0%, 113 µM cGMP 100%. activation, % at 11.4 µM. 340,000 compounds, 0.083% hits;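 active = percent activation above the mean of all tested compounds plus 3 SD, cut at about 19% in these data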;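 note: higher means more PKAc released from R1A so a rise in polarization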
PKA-R2B act = activators of PKA-R2B holoenzyme, primary screen, biochemical, fluorescence polarization, Cy5-IP20, human; AID 504700, 2011; cAMP-dependent protein kinase catalytic subunit beta (Homo sapiens) + cAMP-dependent …; 340,000 compounds, 0.079% hits; PKA-R2B holoenzyme dissociation; R2B truncated from residue 108, S112A mutant; 0% DMSO only, 100% 113 µM cGMP; activation, % at 11.4 µM;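 active = activation above a cutoff set at the mean over all compounds plus 3 SD, cut at about 18% in these data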;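 note: higher means more holoenzyme dissociation and a rise in polarization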
Target sequence (P31323 whole entry, looked up, other chains not shown, the tested form may be a part): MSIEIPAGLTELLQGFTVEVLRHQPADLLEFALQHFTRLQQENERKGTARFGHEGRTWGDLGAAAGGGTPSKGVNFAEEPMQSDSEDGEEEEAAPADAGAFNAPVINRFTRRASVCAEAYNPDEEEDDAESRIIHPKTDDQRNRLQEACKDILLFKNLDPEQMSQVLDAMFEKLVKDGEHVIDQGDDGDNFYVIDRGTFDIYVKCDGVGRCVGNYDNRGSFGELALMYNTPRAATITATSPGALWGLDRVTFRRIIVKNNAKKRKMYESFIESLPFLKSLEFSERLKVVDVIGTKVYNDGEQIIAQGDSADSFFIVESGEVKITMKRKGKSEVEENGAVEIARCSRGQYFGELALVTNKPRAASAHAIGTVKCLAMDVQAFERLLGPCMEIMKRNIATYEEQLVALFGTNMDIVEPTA
VIM-2 inh = VIM-2 metallo-beta-lactamase inhibitors, primary screen, biochemical, epi-absorbance readout, Pseudomonas aeruginosa enzyme; purified VIM-2, nitrocefin hydrolysis, epi-absorbance fluorescence; 290,000 compounds, 0.89% hits; AID 1527, 2009; inhibition, % at 5.6 µM;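 active = inhibition above the mean of all tested compounds plus 3 SD, cutoff set per screening run, cut at about 7.5% in these data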;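 note: red hydrolysis product quenches plate fluorescence so inhibitors raise well fluorescence; 0% = enzyme with DMSO and 100% = DMSO without enzyme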
bovine MsrA act = bovine MsrA enzyme activators, primary screen, biochemical, absorbance, HTS. Methionine sulfoxide reductase A (Bos taurus). purified bovine MsrA, absorbance read-out. 360,000 compounds, 0.3% hits. activation, % at 10.6 µM; in the data active = activation above about 7.5%;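 note: 0% = vehicle and 100% = reference activator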
* hit, by the source's call. Sampled rows, rich in hits. Any-hit rate of the full collection: about 2.1%.

Results for Cc1nn(C)cc1-c1n[nH]c(=S)n1-c1ccc(Cl)cc1 ?
IMP-1 inhibitor: -3.4; MsrA inhibitor: -0.2; PKA-R1A activ: -1.9; PKA-R2B act: -1.9; VIM-2 inh: 9.2*; bovine MsrA act: 1.7

How did CN1CCN(c2ccc(NC(=O)c3cc([N+](=O)[O-])ccc3N3CCOCC3)cc2)CC1 do in these assays?
IMP-1 inhibitor: -2.4; MsrA inhibitor: 1.8; PKA-R1A activ: 0.6; PKA-R2B act: -6.6; VIM-2 inh: 12.2*; bovine MsrA act: -3.4

How did COc1ccc(C(=O)N2C(=O)c3ccc(N)cc3C2=O)cc1 do in these assays?
IMP-1 inhibitor: 7.7*; MsrA inhibitor: 0.1; PKA-R1A activ: -11.0; PKA-R2B act: 1.1; VIM-2 inh: -0.4; bovine MsrA act: -1.6

What do the screens show for `CCOC(=O)Cn1nc(Cc2ccccc2)c2ccccc2c1=O`?
IMP-1 inhibitor: 0.6; MsrA inhibitor: 0.9; PKA-R1A activ: -9.3; PKA-R2B act: -9.0; VIM-2 inh: -1.1; bovine MsrA act: -0.2

What do the screens show for `COCCCNCCCCOc1ccc(Br)cc1Cl`?
IMP-1 inhibitor: 0.2; MsrA inhibitor: -0.5; PKA-R1A activ: -0.1; PKA-R2B act: 8.9; VIM-2 inh: -4.3; bovine MsrA act: -6.2

Results for CC1CN(CCCCOc2ccc(Cl)c3ccccc23)CC(C)O1 (stereo unspecified) ?
IMP-1 inhibitor: 4.5*; MsrA inhibitor: -0.8; PKA-R1A activ: -8.7; PKA-R2B act: -5.3; VIM-2 inh: 1.0; bovine MsrA act: -1.1

Results for O=[N+]([O-])c1cccc(CNC2CCCCCC2)c1 ?
IMP-1 inhibitor: -5.5; MsrA inhibitor: -0.8; PKA-R1A activ: -0.9; PKA-R2B act: -6.4; VIM-2 inh: 0.0; bovine MsrA act: -3.0

How did CN1C(=O)N(C)c2ccc(Br)c3cccc1c23 do in these assays?
IMP-1 inhibitor: 0.9; MsrA inhibitor: 1.2; PKA-R1A activ: 0.4; PKA-R2B act: 3.5; VIM-2 inh: 11.5*; bovine MsrA act: -3.4

What do the screens show for `O=S1(=O)CC(N2CCN(Cc3ccccc3F)CC2)CN1Cc1cn(Cc2ccc(C(F)(F)F)cc2)nn1` (stereo unspecified)?
MsrA inhibitor: 1.4; bovine MsrA act: -0.8

Results for Cc1c2c(n3c(nc4ccccc43)c1C#N)N(Cc1cccnc1)CC2 ?
IMP-1 inhibitor: -1.8; VIM-2 inh: 9.6*

Results for Cc1ccc(-c2nn3c(C)nnc3c3ccccc23)cc1S(=O)(=O)NC(C)c1ccccc1 (stereo unspecified) ?
IMP-1 inhibitor: 0.7; MsrA inhibitor: 1.4; PKA-R1A activ: -17.7; PKA-R2B act: 7.2; VIM-2 inh: 6.4; bovine MsrA act: 1.5

Results for O=C(NCc1ccccc1)[C@@H]1CCCN1C(=O)[C@H]1CCCN1C(=O)c1ccccc1C(F)(F)F ?
MsrA inhibitor: -0.8

What do the screens show for `CC1CCCC(C)N1C(=O)COC(=O)c1c[nH]c2ccccc12` (stereo unspecified)?
MsrA inhibitor: 1.2; PKA-R1A activ: 1.4; PKA-R2B act: -3.2; bovine MsrA act: -1.5

Results for Oc1c(Br)cc(Br)cc1CNc1nccs1 ?
IMP-1 inhibitor: 0.3; MsrA inhibitor: -0.9; PKA-R1A activ: 0.9; PKA-R2B act: 6.1; VIM-2 inh: 2.5; bovine MsrA act: -3.2

What do the screens show for `COCCN(C(=O)CSc1nnc(-c2cccc(Cl)c2)n1N)c1c(N)n(CC(C)C)c(=O)[nH]c1=O`?
MsrA inhibitor: 0.6; PKA-R1A activ: 1.4; PKA-R2B act: 1.7; bovine MsrA act: -5.4

How did C[C@@H]1CN([C@H](C)CO)C(=O)c2cc(Br)cnc2O[C@@H]1CN(C)C(=O)Nc1cccc(F)c1 do in these assays?
MsrA inhibitor: 1.0; PKA-R1A activ: -2.9; PKA-R2B act: 2.0; bovine MsrA act: -7.1

Results for Cc1cc(-c2nn(C)c(=O)c3ccccc23)cc(C)c1O ?
IMP-1 inhibitor: -1.1; MsrA inhibitor: -0.6; PKA-R1A activ: -4.2; PKA-R2B act: 6.2; VIM-2 inh: 9.2*; bovine MsrA act: -1.5

What do the screens show for `CCOC(=O)[C@H]1[C@H]2COc3ccc(OC)cc3[C@@H]2N2C(=O)CN(CCc3c[nH]c4ccccc34)C(=O)[C@@]12C`?
MsrA inhibitor: -0.6; PKA-R1A activ: 0.7; PKA-R2B act: -4.0; bovine MsrA act: -0.1

What do the screens show for `CCOC(=O)CSc1nc2sc3c(c2c(=O)n1-c1ccc(C)cc1)CCN(C)C3`?
IMP-1 inhibitor: 0.7; MsrA inhibitor: 4.6*; PKA-R1A activ: -2.7; PKA-R2B act: -0.2; VIM-2 inh: 4.7; bovine MsrA act: -8.5

How did COc1ccc(OC)c(/C=C2\SC(=S)N(C(C(=O)O)c3ccccc3)C2=O)c1 (stereo unspecified) do in these assays?
IMP-1 inhibitor: 4.8*; MsrA inhibitor: 1.4; PKA-R1A activ: -19.8; PKA-R2B act: 0.5; VIM-2 inh: 4.0; bovine MsrA act: -2.7

Results for CC1CCN(C2(O)C(=O)Nc3ccc([N+](=O)[O-])cc32)CC1 (stereo unspecified) ?
IMP-1 inhibitor: -2.2; MsrA inhibitor: 6.6*; PKA-R1A activ: -0.9; PKA-R2B act: 0.3; VIM-2 inh: 0.4; bovine MsrA act: -13.4

What do the screens show for `Cc1nc2ccccc2c2oc(C(=O)N3CCC(N4CCCCC4)CC3)cc12`?
IMP-1 inhibitor: 0.2; PKA-R1A activ: -1.5; PKA-R2B act: -3.5; VIM-2 inh: 60.2*; bovine MsrA act: -5.0

Results for CCCS(=O)(=O)N1CCCC(C(=O)NCCCN2CCN(c3ccc(F)cc3)CC2)C1 (stereo unspecified) ?
IMP-1 inhibitor: 5.4*; MsrA inhibitor: 1.2; PKA-R1A activ: -1.0; PKA-R2B act: 8.2; VIM-2 inh: -1.0; bovine MsrA act: -10.0

Results for Cc1ccccc1C(=O)c1cccn1CC(=O)NCc1ccccc1 ?
IMP-1 inhibitor: -0.5; MsrA inhibitor: -0.6; PKA-R1A activ: 3.5; PKA-R2B act: -2.4; VIM-2 inh: 0.6; bovine MsrA act: -3.3

How did O=C(Nc1ccc(Nc2ccncc2)cc1)c1ccc(Nc2ccnc3ccc([N+](=O)[O-])cc23)cc1[N+](=O)[O-] do in these assays?
IMP-1 inhibitor: 9.1*; MsrA inhibitor: 2.3; PKA-R1A activ: -0.8; PKA-R2B act: 7.3; VIM-2 inh: 1.9; bovine MsrA act: -2.0

Results for COc1ccc(CNC(=O)C(OC(C)=O)c2ccccn2)cc1 (stereo unspecified) ?
IMP-1 inhibitor: 5.8*; MsrA inhibitor: -0.7; PKA-R1A activ: -11.1; PKA-R2B act: -0.6; VIM-2 inh: -1.2; bovine MsrA act: -2.5

Results for CCSc1ncc(Cl)c(C(=O)Nc2ccc(S(=O)(=O)Nc3ncccn3)cc2)n1 ?
IMP-1 inhibitor: -0.1; MsrA inhibitor: -0.4; PKA-R1A activ: -3.8; PKA-R2B act: -3.2; VIM-2 inh: -0.3; bovine MsrA act: -2.5

What do the screens show for `Cc1nn(CC(=O)N2CCN(c3ccccn3)CC2)c(=O)c2cc3sccc3n12`?
IMP-1 inhibitor: -1.0; PKA-R1A activ: 1.7; PKA-R2B act: 1.6; VIM-2 inh: 1.9; bovine MsrA act: -2.2

Screens: PubChem, The Scripps Research Institute Molecular Screening Center
